# Results as given in ChEMBL document CHEMBL3407395, “Synthesis, characterization, and optimization for in vivo delivery of a nonselective isopeptidase inhibitor as new antineoplastic agent” (J Med Chem, 2015).
# Active and inactive are the calls of the source. The calls are words filed in the database; no cut-off is given here.
# Tests used:
# [1] = Cytotoxicity against human MIAPaCa2 cells after 48 hrs by resazurin assay; assay type: functional, cell-based; conditions: MIA PaCa-2, 48 h
# [2] = target: T1, Ubiquitin carboxyl-terminal hydrolase 2 (Homo sapiens) (UniProt O75604); test: Inhibition of USP2 catalytic domain (unknown origin) expressed in bacteria using Ub-AMC as substrate preincubated for 30 mins before substrate addition measured after 60 mins by fluorescence assay
# T1 sequence (whole entry): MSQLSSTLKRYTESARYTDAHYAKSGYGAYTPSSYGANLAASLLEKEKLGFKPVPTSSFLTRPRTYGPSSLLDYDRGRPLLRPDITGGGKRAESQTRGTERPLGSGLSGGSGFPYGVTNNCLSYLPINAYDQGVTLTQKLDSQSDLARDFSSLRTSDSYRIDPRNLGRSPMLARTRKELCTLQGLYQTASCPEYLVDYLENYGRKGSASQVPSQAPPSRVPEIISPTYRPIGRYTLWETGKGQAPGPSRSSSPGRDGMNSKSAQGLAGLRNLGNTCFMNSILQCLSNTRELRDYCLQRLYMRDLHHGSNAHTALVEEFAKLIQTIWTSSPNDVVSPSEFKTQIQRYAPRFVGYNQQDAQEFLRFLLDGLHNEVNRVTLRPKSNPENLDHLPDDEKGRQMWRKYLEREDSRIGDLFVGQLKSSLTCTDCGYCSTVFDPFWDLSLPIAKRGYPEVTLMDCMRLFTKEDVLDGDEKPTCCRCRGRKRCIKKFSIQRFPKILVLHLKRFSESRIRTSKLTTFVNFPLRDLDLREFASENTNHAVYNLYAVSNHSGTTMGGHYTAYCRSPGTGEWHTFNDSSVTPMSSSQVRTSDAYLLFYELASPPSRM
# Summary of the method: (§1)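 Purified isopeptidase activity was measured with ubiquitin-AMC as fluorogenic substrate; IC50 was derived from inhibition.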
# U-87 MG [3] = test: Induction of apoptosis in human U87MG cells assessed as caspase activation at 0.6 to 10 uM after 24 hrs by rhodamine-based fluorescence assay; assay type: functional, cell-based; conditions: U-87MG ATCC
# Summary of the method: (§2)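 U87MG or T98G cells exposed 24 h to the listed concentrations. Caspase activity was read as relative fluorescence units from the rhodamine 110 bis-(N-Z-L-aspartyl-L-glutamyl-L-valyl-aspartic acid amide) fluorogenic substrate.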
# A549 [4] = test: Induction of cell death in human A549 cells assessed as accumulation of Noxa at 10 uM after 48 hrs by immunoblot assay; assay type: functional, cell-based
# Summary of the method: (§3)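 A549 cells grown in normal or A375-conditioned medium, treated with 10 µM. Immunoblots probed poly-ubiquitin accumulation, p53 stabilization and Noxa induction.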
# [5] = target: Ubiquitin carboxyl-terminal hydrolase isozyme L1 (Homo sapiens) (UniProt P09936); test: Inhibition of GST-tagged recombinant full-length UCHL1 (unknown origin) expressed in bacteria using Ub-AMC as substrate preincubated for 30 mins before substrate addition measured after 60 mins by fluorescence assay; summary of the method: as §1
# Sequence of Ubiquitin carboxyl-terminal hydrolase isozyme L1 (Homo sapiens) (P09936 whole entry, looked up): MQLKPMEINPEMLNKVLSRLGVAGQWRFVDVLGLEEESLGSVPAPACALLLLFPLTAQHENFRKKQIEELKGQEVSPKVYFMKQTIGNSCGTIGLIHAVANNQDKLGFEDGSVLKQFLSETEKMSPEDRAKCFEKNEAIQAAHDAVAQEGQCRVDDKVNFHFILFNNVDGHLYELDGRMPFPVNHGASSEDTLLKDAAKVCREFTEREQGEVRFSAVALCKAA
# U-87 MG [6] = test: Induction of necrosis in human U87MG cells at 0.6 to 10 uM after 24 hrs by trypan blue assay; assay type: functional, cell-based; conditions: U-87MG ATCC
# Summary of the method: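 U87MG cells treated 24 h at the indicated concentrations. Death scored as percent trypan blue-positive cells. Caspase activity measured in parallel with a rhodamine 110 bis-(N-Z-DEVD amide) fluorogenic substrate and read in relative fluorescence units.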
# A549 [7] = test: Induction of cell death in human A549 cells at 10 uM after 24 to 72 hrs by trypan blue assay; assay type: functional, cell-based
# Summary of the method: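 A549 cells given 10 µM for 24–72 h. Cell death was scored by trypan blue at each time point.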
# T98G = test: Induction of apoptosis in human T98G cells assessed as caspase activation at 0.6 to 10 uM after 24 hrs by rhodamine-based fluorescence assay; assay type: functional, cell-based; summary of the method: as §2
# [8] = target: T2, Ubl carboxyl-terminal hydrolase 18 (Homo sapiens) (UniProt Q9UMW8); test: Inhibition of USP18 (unknown origin) expressed in human A549 cells coexpressing ISG15-GFP assessed as reduction in free GFP at 2.5 to 10 uM after 24 hrs by immunoblot assay; assay type: cell-based
# T2 sequence (whole entry): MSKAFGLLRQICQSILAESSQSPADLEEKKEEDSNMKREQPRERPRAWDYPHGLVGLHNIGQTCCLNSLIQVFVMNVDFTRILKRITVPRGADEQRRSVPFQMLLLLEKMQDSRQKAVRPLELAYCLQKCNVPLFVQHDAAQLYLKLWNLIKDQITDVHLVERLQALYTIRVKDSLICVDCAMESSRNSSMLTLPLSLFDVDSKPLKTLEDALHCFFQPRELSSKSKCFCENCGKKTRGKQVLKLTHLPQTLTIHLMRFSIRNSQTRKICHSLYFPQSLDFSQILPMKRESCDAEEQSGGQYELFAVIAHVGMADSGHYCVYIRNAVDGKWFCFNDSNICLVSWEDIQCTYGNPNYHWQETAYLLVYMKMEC
# U-87MG ATCC = test: Induction of cell death in human U87MG cells at 4.2 to 18.4 uM after 24 hrs by trypan blue assay in presence of zVAD-fmk; assay type: functional, cell-based
# A549 [9] = test: Induction of cell death in human A549 cells assessed as accumulation of p53 at 10 uM after 48 hrs by immunoblot assay; assay type: functional, cell-based; summary of the method: as §3
# A549 [10] = test: Induction of cell death in human A549 cells assessed as accumulation of poly-ubiquitinated proteins at 10 uM after 48 hrs by immunoblot assay; assay type: functional, cell-based; summary of the method: as §3
# [11] = Cytotoxicity against human U87MG cells after 48 hrs by resazurin assay; assay type: functional, cell-based, U-87MG ATCC; conditions: U-87 MG
# Summary of the method: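 U87MG glioblastoma cells treated with compounds; viability read by resazurin 48 h after treatment. IC50 from triplicate experiments, reported as mean and s.d.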
# A549 [12] = test: Induction of cell death in human A549 cells assessed as stabilization of p53 at 2.5 to 10 uM after 24 hrs by immunoblot assay; assay type: functional, cell-based
# Summary of the method: (§4)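 A549 cells dosed at three levels (2.5, 5, 10 µM or 1, 2.5, 5 µM depending on inhibitor); lysates made after 24 h. Immunoblots probed poly-ubiquitin, p53 and Noxa, quantified by densitometry; mean of two experiments.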
# A-375 [13] = test: Induction of cell death in human A375 cells at 2.5 to 10 uM after 48 hrs by trypan blue assay; assay type: functional, cell-based
# Summary of the method: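 A549 or A375 cells treated 48 h with 2.5–10 µM. Cell death was scored by trypan blue exclusion as a function of concentration.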
# A-375 [14] = test: Induction of cell death in human A375 cells assessed as accumulation of poly-ubiquitinated proteins at 10 uM after 24 hrs by immunoblot assay; assay type: functional, cell-based
# A549 [15] = test: Cytotoxicity against human A549 cells after 48 hrs by resazurin assay; assay type: functional, cell-based; conditions: A549, 48 h
# A-375 [16] = test: Induction of cell death in human A375 cells assessed as stabilization of p53 at 10 uM after 24 hrs by immunoblot assay; assay type: functional, cell-based
# HT-29 = test: Induction of cell death in human HT-29 cells at 2.5 to 10 uM after 48 hrs by trypan blue assay; assay type: functional, cell-based
# A549 [17] = test: Induction of cell death in human A549 cells assessed as accumulation of Noxa at 1 to 5 uM after 24 hrs by immunoblot assay; assay type: functional, cell-based; summary of the method: as §4
# A-375 [18] = test: Cytotoxicity against human A375 cells after 48 hrs by resazurin assay; assay type: functional, cell-based; conditions: A-375, 48 h
structure (smiles),measurement,setting,value
O=C1/C(=C/c2ccc([N+](=O)[O-])cc2)CC(O)C/C1=C\c1ccc([N+](=O)[O-])cc1 (stereo unspecified),IC50,[1],35.2 µM
same,inhibition,[2],inactive
same,Activity,U-87 MG [3],Active
same,Activity,A549 [4],Active
same,inhibition,[5],inactive
same,Activity,U-87 MG [6],Active
same,Activity,A549 [7],Active
same,Activity,T98G,Active
same,inhibition,[8],Active
same,Activity,U-87MG ATCC,Active
same,Activity,A549 [9],Active
same,Activity,A549 [10],Active
same,IC50,[11],4.62 µM
same,Activity,A549 [12],Active
same,Activity,A-375 [13],Active
same,Activity,A-375 [14],Active
same,IC50,A549 [15],16 µM
same,Activity,A-375 [16],Active
same,Activity,HT-29,Active
same,Activity,A549 [17],Active
same,IC50,A-375 [18],6.1 µM
